In brackets after ≈: the same amount, converted by molar mass.

The test system of assay [1] is Human immunodeficiency virus 2. The assay can be described thus: Antiviral activity against HIV-2 virus infected CEM cell lines. The class given is functional, CCRF-CEM.
Assay [2] deals with CCRF-CEM. The assay can be described thus: Cytotoxicity against CEM cell lines. The class given is functional. Conditions: Homo sapiens.
In assay [3] the test system is Human immunodeficiency virus 1. The assay can be described thus: Antiviral activity against HIV-1 virus infected CEM cell lines. The class given is functional, CCRF-CEM.
Assay [4] has as its system Human alphaherpesvirus 1. Nature of the assay: Antiviral activity against HSV-1 virus infected HEF cell lines. Type of assay: functional. A digest of the protocol:
(§1)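 Human embryonic fibroblasts, from embryonic lung or embryonic skin-muscle, infected with the virus. Endpoint is the minimum inhibitory concentration that reduces virus-induced cytopathicity by 50%. Values are averages of at least two separate experiments.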

Assay [5] relates to Human alphaherpesvirus 2. Nature of the assay: Antiviral activity against HSV-2 virus infected HEF cell lines. Type of assay: functional. An outline of the steps: as §1
Assay [6] deals with Human alphaherpesvirus 1. Nature of the assay: Antiviral activity against TK-HSV-1 virus infected HEF cell lines. The class given is functional. A digest of the protocol:
as §1

Assay [7] deals with HEF. The assay can be described thus: Effects on cell morphology of HEF cell lines. Type of assay: functional. Conditions: Homo sapiens. A digest of the protocol: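 Human embryonic skin-muscle fibroblasts were examined under the microscope for changes in normal cell morphology. The value is the minimum concentration causing a microscopically detectable alteration, averaged from at least two separate experiments.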

In assay [8] the test system is Vaccinia virus. The assay can be described thus: Antiviral activity against vaccinia virus infected HEF cell lines. To be noted: Orthopoxvirus vaccinia. Type of assay: functional. A digest of the protocol:
as §1

Assay [9] has as its system Enterovirus C. The assay can be described thus: Antiviral activity against polio 1 virus infected HeLa cell lines. Type of assay: functional. A digest of the protocol: (§2)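 Vero (African green monkey kidney), HeLa (human epithelial) or HEL (human embryonic lung) cell monolayers infected with the virus. Readout is the minimum inhibitory concentration that reduces virus-induced cytopathicity by 50%. Values are averages of at least two separate experiments.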

Assay [10] deals with Vesicular stomatitis virus. Nature of the assay: Antiviral activity against vesicular stomatitis virus infected HeLa cell lines. The class given is functional. A digest of the protocol:
as §2

Assay [11] deals with Coxsackievirus B4. The assay can be described thus: Antiviral activity against Coxsackie B4 virus infected HeLa cell lines. Conditions: Enterovirus B. Type of assay: functional. A digest of the protocol: as §2
In assay [12] the test system is Human betaherpesvirus 5. Nature of the assay: Antiviral activity against HCMV virus infected HEL cell lines. The class given is functional. An outline of the steps:
as §2

Assay [13] deals with Human alphaherpesvirus 3. Nature of the assay: Antiviral activity against TK+VZV virus infected HEL cell lines. The class given is functional. A digest of the protocol:
as §2

In assay [14] the test system is Human alphaherpesvirus 3. The assay can be described thus: Antiviral activity against TK-VZV virus infected HEL cell lines. The class given is functional. A digest of the protocol:
as §2

Assay [15] concerns HEL. Nature of the assay: Inhibition of HEL cell proliferation. The class given is functional. To be noted: Homo sapiens. A digest of the protocol:
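Human embryonic lung fibroblasts were used for the proliferation assay. The value is the concentration that reduces cell proliferation by 50%, averaged from at least two separate experiments.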

The subject of assay [16] is MDCK. Nature of the assay: Antiviral activity tested against influenza A,H1N1 virus infected MDCK cell lines. The class given is functional. Conditions: Canis lupus familiaris.
Assay [17] can be described thus: Antiviral activity against influenza A,H3N2 virus infected MDCK cell lines. The class given is functional.
The test system of assay [18] is Influenza B virus. Nature of the assay: Antiviral activity against influenza B virus infected MDCK cell lines. The class given is functional.
The test system of assay [19] is MDCK. Nature of the assay: Antiviral activity of compound was tested against morphology virus infec+ted MDCK cell lines. Type of assay: functional. Conditions: Canis lupus familiaris.
The test system of assay [20] is Semliki Forest virus. The assay can be described thus: Antiviral activity against Semliki forest virus infected Vero cell lines. The class given is functional. An outline of the steps:
as §2

Assay [21] has as its system Coxsackievirus B4. The assay can be described thus: Antiviral activity against Coxsackie B4 virus infected vero cell lines. Conditions: Enterovirus B. The class given is functional. A digest of the protocol: as §2
Assay [22] concerns Vero. Nature of the assay: Effects on cell morphology of Vero cell lines. The class given is functional. To be noted: Chlorocebus sabaeus. An outline of the steps: (§3)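 HeLa (human epithelial) or Vero (African green monkey kidney) cells were examined under the microscope for changes in normal morphology. The value is the minimum concentration causing a detectable alteration, averaged from at least two separate experiments.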

Assay [23] has as its system Human respirovirus 3. Nature of the assay: Antiviral activity against parainfluenza 3 virus infected Vero cell lines. The class given is functional. A digest of the protocol: as §2
Assay [24] relates to Mammalian orthoreovirus 1. Nature of the assay: Antiviral activity against Reo 1 virus infected vero cell lines. The class given is functional. A digest of the protocol:
as §2

The subject of assay [25] is Sindbis virus. Nature of the assay: Antiviral activity against sindbis virus infected Vero cell lines. The class given is functional. An outline of the steps: as §2
Assay [26] in a line: Antiviral activity against influenza A,H2N2 virus infected MDCK cell lines. The class given is functional.
Assay [27] concerns HeLa. The assay can be described thus: Effects on cell morphology of HeLa cell lines. The class given is functional. To be noted: Homo sapiens. A digest of the protocol: as §3
Assay [28] relates to Vesicular stomatitis virus. Nature of the assay: Antiviral activity against vesicular stomatitis virus infected HEF cell lines. The class given is functional. An outline of the steps:
as §1

In the case of `NC1(C23CC4CC(CC(C4)C2)C3)CCCC1`, the MIC50 was greater than 8 µg/mL in [1]; 18 µg/mL (≈ 82.1 µM) in assay [2]; greater than 8 µg/mL in assay [3]; greater than 10 µg/mL in assay [4]; greater than 10 µg/mL in assay [5]; greater than 10 µg/mL in [6]. Besides, the MIC50 in assay [7] is 40 µg/mL (≈ 182 µM); in assay [8], greater than 10 µg/mL; in [9], greater than 40 µg/mL; in assay [10], greater than 40 µg/mL; in [11] it was greater than 40 µg/mL; in assay [12], greater than 20 µg/mL. Besides, the MIC50 in [13] is greater than 20 µg/mL; in assay [14] it was greater than 20 µg/mL; in [15] it was greater than 50 µg/mL; in assay [16], greater than 64 µg/mL; in assay [17], 6 µg/mL (≈ 27.4 µM); in [18], 20 µg/mL (≈ 91.2 µM). Moreover, the MIC50 in [19] is greater than 250 µg/mL; in assay [20], greater than 10 µg/mL; in assay [21], greater than 10 µg/mL; in assay [22] it was greater than 400 µg/mL; in [23] it was greater than 10 µg/mL; in [24] it was greater than 10 µg/mL. Moreover, the MIC50 in assay [25] is greater than 10 µg/mL; in assay [26], 2.5 µg/mL (≈ 11.4 µM); in assay [27] it was 100 µg/mL (≈ 456 µM); in assay [28], greater than 10 µg/mL.
Turning to `NC12CC3CC(CC(C3)C1)C2` [AMANTADINE], the MIC50 in assay [16] was 48 µg/mL (≈ 317 µM); in [19] it was greater than 250 µg/mL; in assay [26], 0.8 µg/mL (≈ 5.29 µM).
Consider `Nc1nc2c(ncn2COC(CO)CO)c(=O)[nH]1` [GANCICLOVIR], for which the MIC50 in [4] is greater than 200 µg/mL; in assay [5], 0.002 µg/mL (≈ 0.00784 µM); in [6], 0.02 µg/mL (≈ 0.0784 µM); in assay [7], greater than 100 µg/mL; in [8] it was greater than 100 µg/mL; in [12] it was 0.7 µg/mL (≈ 2.74 µM). The same compound registered an MIC50 in [28] greater than 100 µg/mL.
For `NC(=O)c1ncn([C@@H]2O[C@H](CO)[C@@H](O)[C@H]2O)n1` [RIBAVIRIN], the MIC50 in [4] is greater than 200 µg/mL; in assay [5] it was greater than 200 µg/mL; in assay [6], greater than 200 µg/mL; in assay [7], 400 µg/mL (≈ 1640 µM); in assay [8], 20 µg/mL (≈ 81.9 µM); in assay [9], 20 µg/mL (≈ 81.9 µM). Also, the MIC50 in [10] is 20 µg/mL (≈ 81.9 µM); in assay [11] it was 10 µg/mL (≈ 40.9 µM); in assay [16] it was 19 µg/mL (≈ 77.8 µM); in assay [17] it was 5.6 µg/mL (≈ 22.9 µM); in assay [18] it was 2.4 µg/mL (≈ 9.83 µM); in [19] it was greater than 250 µg/mL. Moreover, the MIC50 in assay [20] was greater than 400 µg/mL; in assay [21], greater than 400 µg/mL; in [22], greater than 400 µg/mL; in assay [23], 150 µg/mL (≈ 614 µM); in assay [24], 70 µg/mL (≈ 287 µM); in assay [25], greater than 400 µg/mL. Also, the MIC50 is 48.7 µg/mL (≈ 199 µM) in assay [26], greater than 400 µg/mL in [27] and 20 µg/mL (≈ 81.9 µM) in assay [28].
In the case of `CC(N)C12CC3CC(CC(C3)C1)C2` (centres undefined) [RIMANTADINE], the MIC50 in assay [16] is 28 µg/mL (≈ 156 µM); in [17], greater than 12 µg/mL; in assay [18], greater than 20 µg/mL; in assay [19] it was 250 µg/mL (≈ 1390 µM); in assay [26] it was less than 0.14 µg/mL.

The record behind these values is ChEMBL document CHEMBL1129609, “Synthesis and antiviral activity evaluation of some new aminoadamantane derivatives. 2” (1996).
